Measured values from ChEMBL document CHEMBL3580633, “Benzoxaborole antimalarial agents. Part 4. Discovery of potent 6-(2-(alkoxycarbonyl)pyrazinyl-5-oxy)-1,3-dihydro-1-hydroxy-2,1-benzoxaboroles” (J Med Chem, 2015).

Key:
Plasmodium berghei [1] = assay: Antiplasmodial activity against Plasmodium berghei infected in Swiss Webster mouse assessed as mouse survival at 100 mg/kg, po dosed once daily for 4 consecutive days beginning 1 hr after initial infection and measured on day 4 post infection by Giemsa staining method; assay type: functional
Summary of the method: (§1)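 Female Swiss Webster mice (about 20 g) infected ip with 6 × 10^6 P. berghei-infected erythrocytes. Oral gavage once daily for 4 days, starting 1 h after infection. Vehicle PEG300/propylene glycol/water (55/25/20 by weight). Giemsa-smear parasitemia counted daily from day 4. Mice euthanised above 50% parasitemia. Survival followed to day 21, 5 mice per dose, chloroquine 30 mg/kg as reference.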

Plasmodium berghei [2] = assay: Antiplasmodial activity against Plasmodium berghei infected in Swiss Webster mouse assessed as mouse survival at 11 mg/kg, po dosed once daily for 4 consecutive days beginning 1 hr after initial infection and measured on day 5 post infection by Giemsa staining method; assay type: functional; summary of the method: as §1
Plasmodium berghei [3] = assay: Antiplasmodial activity against Plasmodium berghei infected in Swiss Webster mouse assessed as mouse survival at 11 mg/kg, po dosed once daily for 4 consecutive days beginning 1 hr after initial infection and measured on day 4 post infection by Giemsa staining method; assay type: functional; summary of the method: as §1
Plasmodium berghei [4] = assay: Antiplasmodial activity against Plasmodium berghei infected in Swiss Webster mouse assessed as mouse survival at 33 mg/kg, po dosed once daily for 4 consecutive days beginning 1 hr after initial infection and measured on day 4 post infection by Giemsa staining method; assay type: functional
Summary of the method: (§2)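 Female Swiss Webster mice (about 20 g) were infected ip with 6 × 10^6 P. berghei-infected erythrocytes from a donor mouse. They were dosed by oral gavage once daily for 4 days, starting 1 h post-infection, in PEG 300/propylene glycol/water (55/25/20 by weight). Parasitemia was read daily on Giemsa smears from day 4, and mice were euthanized above 50% parasitemia. Percent survival was tracked to 21 days.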

Jurkat = assay: Cytotoxicity against human Jurkat cells incubated for 72 hrs by MTT assay; assay type: cell-based
Plasmodium falciparum [5] = assay: Antimalarial activity against chloroquine-sensitive Plasmodium falciparum 3D7 cultured in human erythrocytes incubated for 48 hrs by [3H]-hypoxanthine incorporation assay; assay type: functional, organism-based
Summary of the method: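 3D7 parasites in human erythrocytes, RPMI-1640 with 0.5% Albumax II, […], 37 °C, 5% O2/5% CO2. Asynchronous cultures (0.5% parasitemia, 2% hematocrit) given 3-fold serial dilutions for 24 h. [3H]hypoxanthine then added for a further 24 h, and incorporation counted by scintillation. Normalised to drug-free infected cells. IC50 from at least three independent experiments.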

Plasmodium berghei [6] = assay: Antiplasmodial activity against Plasmodium berghei infected in Swiss Webster mouse assessed as mouse survival at 3 mg/kg, po dosed once daily for 4 consecutive days beginning 1 hr after initial infection and measured on day 5 post infection by Giemsa staining method; assay type: functional; summary of the method: as §1
Plasmodium berghei [7] = assay: Antiplasmodial activity against Plasmodium berghei infected in Swiss Webster mouse assessed as mouse survival at 100 mg/kg, po dosed once daily for 4 consecutive days beginning 1 hr after initial infection and measured on day 8 post infection by Giemsa staining method; assay type: functional; summary of the method: as §1
Plasmodium berghei [8] = assay: Antiplasmodial activity against Plasmodium berghei infected in Swiss Webster mouse assessed as mouse survival at 3 mg/kg, po dosed once daily for 4 consecutive days beginning 1 hr after initial infection and measured on day 8 post infection by Giemsa staining method; assay type: functional; summary of the method: as §1
Plasmodium falciparum [9] = assay: Antimalarial activity against chloroquine-resistant Plasmodium falciparum W2 cultured in human erythrocytes assessed as inhibition of parasite growth incubated for 48 hrs by YOYO-1 staining based flow cytometry; assay type: functional, organism-based; conditions: W2, 48 h
Plasmodium berghei [10] = assay: Antiplasmodial activity against Plasmodium berghei infected in Swiss Webster mouse assessed as mouse survival at 11 mg/kg, po dosed once daily for 4 consecutive days beginning 1 hr after initial infection and measured on day 8 post infection by Giemsa staining method; assay type: functional; summary of the method: as §1
Plasmodium berghei [11] = assay: Antiplasmodial activity against Plasmodium berghei infected in Swiss Webster mouse assessed as mouse survival at 33 mg/kg, po dosed once daily for 4 consecutive days beginning 1 hr after initial infection and measured on day 9 post infection by Giemsa staining method; assay type: functional; summary of the method: as §2
Plasmodium berghei [12] = assay: Antiplasmodial activity against Plasmodium berghei infected in Swiss Webster mouse assessed as mouse survival at 33 mg/kg, po dosed once daily for 4 consecutive days beginning 1 hr after initial infection and measured on day 5 post infection by Giemsa staining method; assay type: functional; summary of the method: as §2
Plasmodium berghei [13] = assay: Antiplasmodial activity against Plasmodium berghei infected in Swiss Webster mouse assessed as mouse survival at 3 mg/kg, po dosed once daily for 4 consecutive days beginning 1 hr after initial infection and measured on day 6 post infection by Giemsa staining method; assay type: functional; summary of the method: as §1
Plasmodium berghei [14] = assay: Antiplasmodial activity against Plasmodium berghei infected in Swiss Webster mouse assessed as mouse survival at 100 mg/kg, po dosed once daily for 4 consecutive days beginning 1 hr after initial infection and measured on day 7 post infection by Giemsa staining method; assay type: functional; summary of the method: as §1
Plasmodium berghei [15] = assay: Antiplasmodial activity against Plasmodium berghei infected in Swiss Webster mouse assessed as mouse survival at 1 mg/kg, po dosed once daily for 4 consecutive days beginning 1 hr after initial infection and measured on day 4 post infection by Giemsa staining method; assay type: functional; summary of the method: as §1
Plasmodium berghei [16] = assay: Antiplasmodial activity against Plasmodium berghei infected in Swiss Webster mouse assessed as mouse survival at 11 mg/kg, po dosed once daily for 4 consecutive days beginning 1 hr after initial infection and measured on day 9 post infection by Giemsa staining method; assay type: functional; summary of the method: as §1
Plasmodium berghei [17] = assay: Antiplasmodial activity against Plasmodium berghei infected in Swiss Webster mouse assessed as mouse survival at 1 mg/kg, po dosed once daily for 4 consecutive days beginning 1 hr after initial infection and measured on day 6 post infection by Giemsa staining method; assay type: functional; summary of the method: as §1
Plasmodium berghei [18] = assay: Antiplasmodial activity against Plasmodium berghei infected in Swiss Webster mouse assessed as mouse survival at 1 mg/kg, po dosed once daily for 4 consecutive days beginning 1 hr after initial infection and measured on day 5 post infection by Giemsa staining method; assay type: functional; summary of the method: as §1
Plasmodium berghei [19] = assay: Antiplasmodial activity against Plasmodium berghei infected in Swiss Webster mouse assessed as mouse survival at 3 mg/kg, po dosed once daily for 4 consecutive days beginning 1 hr after initial infection and measured on day 7 post infection by Giemsa staining method; assay type: functional; summary of the method: as §1
Plasmodium berghei [20] = assay: Antiplasmodial activity against Plasmodium berghei infected in Swiss Webster mouse assessed as mouse survival at 3 mg/kg, po dosed once daily for 4 consecutive days beginning 1 hr after initial infection and measured on day 4 post infection by Giemsa staining method; assay type: functional; summary of the method: as §1
Plasmodium berghei [21] = assay: Antiplasmodial activity against Plasmodium berghei infected in Swiss Webster mouse assessed as mouse survival at 11 mg/kg, po dosed once daily for 4 consecutive days beginning 1 hr after initial infection and measured on day 10 post infection by Giemsa staining method; assay type: functional; summary of the method: as §1
Plasmodium berghei [22] = assay: Antiplasmodial activity against Plasmodium berghei infected in Swiss Webster mouse assessed as mouse survival at 1 mg/kg, po dosed once daily for 4 consecutive days beginning 1 hr after initial infection and measured on day 8 post infection by Giemsa staining method; assay type: functional; summary of the method: as §1
Plasmodium berghei [23] = assay: Antiplasmodial activity against Plasmodium berghei infected in Swiss Webster mouse assessed as mouse survival at 33 mg/kg, po dosed once daily for 4 consecutive days beginning 1 hr after initial infection and measured on day 10 post infection by Giemsa staining method; assay type: functional; summary of the method: as §2
Plasmodium berghei [24] = assay: Antiplasmodial activity against Plasmodium berghei infected in Swiss Webster mouse assessed as mouse survival at 100 mg/kg, po dosed once daily for 4 consecutive days beginning 1 hr after initial infection and measured on day 9 post infection by Giemsa staining method; assay type: functional; summary of the method: as §1
Plasmodium berghei [25] = assay: Antiplasmodial activity against Plasmodium berghei infected in Swiss Webster mouse assessed as mouse survival at 1 mg/kg, po dosed once daily for 4 consecutive days beginning 1 hr after initial infection and measured on day 9 post infection by Giemsa staining method; assay type: functional; summary of the method: as §1

Row | SMILES | survival at 100 mg/kg (Plasmodium berghei [1]) [%] | survival at 11 mg/kg (Plasmodium berghei [2]) [%] | survival at 11 mg/kg (Plasmodium berghei [3]) [%] | survival at 33 mg/kg (Plasmodium berghei [4]) [%] | survival at 3 mg/kg (Plasmodium berghei [6]) [%] | survival at 100 mg/kg (Plasmodium berghei [7]) [%] | survival at 3 mg/kg (Plasmodium berghei [8]) [%] | IC50 (Plasmodium falciparum [9]) [nM] | survival at 11 mg/kg (Plasmodium berghei [10]) [%] | survival at 33 mg/kg (Plasmodium berghei [11]) [%] | survival at 33 mg/kg (Plasmodium berghei [12]) [%] | survival at 3 mg/kg (Plasmodium berghei [13]) [%] | survival at 100 mg/kg (Plasmodium berghei [14]) [%] | survival at 1 mg/kg (Plasmodium berghei [15]) [%] | survival at 11 mg/kg (Plasmodium berghei [16]) [%] | survival at 1 mg/kg (Plasmodium berghei [17]) [%] | survival at 1 mg/kg (Plasmodium berghei [18]) [%] | survival at 3 mg/kg (Plasmodium berghei [19]) [%] | survival at 3 mg/kg (Plasmodium berghei [20]) [%] | survival at 1 mg/kg (Plasmodium berghei [22]) [%] | further results
1 | COC(=O)c1cnc(Oc2ccc3c(c2)B(O)OC3)cn1 | 100 | 100 | 100 | 100 | 100 | 100 | 80 | 1.4 | 100 | 100 | 100 | 100 | 100 | 100 | 80 | 100 | 100 | 100 | 100 | 40 | IC50 (Jurkat): 7590 nM; IC50 (Plasmodium falciparum [5]): 1.9 nM; survival at 11 mg/kg (Plasmodium berghei [21]): 80%; survival at 33 mg/kg (Plasmodium berghei [23]): 100%; survival at 100 mg/kg (Plasmodium berghei [24]): 100%; survival at 1 mg/kg (Plasmodium berghei [25]): 0%
2 | O=C(O)c1cnc(Oc2ccc3c(c2)B(O)OC3)cn1 | 100 | 100 | 100 | 100 | 100 | 100 | 20 | 150 | 60 | 40 | 100 | 100 | 100 | 100 | 20 | 100 | 100 | 60 | 100 | 40 | IC50 (Jurkat): > 100000 nM; survival at 11 mg/kg (Plasmodium berghei [21]): 20%; survival at 33 mg/kg (Plasmodium berghei [23]): 40%; survival at 100 mg/kg (Plasmodium berghei [24]): 60%; survival at 1 mg/kg (Plasmodium berghei [25]): 0%
3 | NC(=O)c1cnc(Oc2ccc3c(c2)B(O)OC3)cn1 | 100 | 100 | 100 | 100 | 100 | 100 | 60 | 210 | 100 | 60 | 100 | 100 | 100 | 100 | 60 | 100 | 100 | 80 | 100 | 40 | IC50 (Jurkat): 48200 nM; IC50 (Plasmodium falciparum [5]): 350 nM; survival at 11 mg/kg (Plasmodium berghei [21]): 0%; survival at 33 mg/kg (Plasmodium berghei [23]): 0%; survival at 100 mg/kg (Plasmodium berghei [24]): 60%; survival at 1 mg/kg (Plasmodium berghei [25]): 0%
4 | O=C(O)c1ccc(Oc2ccc3c(c2)B(O)OC3)cn1 | 100 | 100 | 100 | 100 | 100 | 80 | 20 | 170 | 40 | 0 | 100 | 100 | 100 | 100 | 0 | 100 | 100 | 60 | 100 | 0 | IC50 (Plasmodium falciparum [5]): 540 nM; survival at 100 mg/kg (Plasmodium berghei [24]): 0%
